Bioassay records from PubChem.
Glyco luc inh – N-linked glycosylation inhibition; D54 ERlucT glycosylation luciferase reporter, 24 h; percent of 100 nM tunicamycin response; reporter increase, % at 12.5 µM; 0.23% of 360,000 active; AID 588692;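 active means mean luciferase reporter signal, scaled so untreated is 0 and the glycosylation-blocking control 100, at or above a set limit in every replicate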;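 further: luciferase carries N-glycosylation sites so blocking glycosylation raises the light; 0% = median of neutral control wells and 100% = median of 100 nM tunicamycin wells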
Env fusion inh – inhibitors of HIV Env-mediated cell fusion | HeLa-JRFL Env/CEM21 cell fusion, luciferase | inhibition, % at 12.3 µM | 1.1% of 360,000 active | AID 651610;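 active means mean replicate inhibition score of at least 50 and every replicate individually at or above 50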;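 further: 0% = plate neutral controls and 100% = maraviroc near 300 nM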
MLL AF4-AF9 inh – MLL-AF4/AF9 protein interaction inhibition | P42568 | AlphaScreen, biotin-AF4 peptide binding to FLAG-AF9 | inhibition, % at 10 µM | 0.47% of 350,000 active | AID 651704;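 active means every replicate reaching a set inhibition limit, whatever the replicate mean, cut at about 25% in these data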;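 further: 0% = plate neutral control median and 100% = total signal loss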
Target sequence (P42568 whole entry, looked up): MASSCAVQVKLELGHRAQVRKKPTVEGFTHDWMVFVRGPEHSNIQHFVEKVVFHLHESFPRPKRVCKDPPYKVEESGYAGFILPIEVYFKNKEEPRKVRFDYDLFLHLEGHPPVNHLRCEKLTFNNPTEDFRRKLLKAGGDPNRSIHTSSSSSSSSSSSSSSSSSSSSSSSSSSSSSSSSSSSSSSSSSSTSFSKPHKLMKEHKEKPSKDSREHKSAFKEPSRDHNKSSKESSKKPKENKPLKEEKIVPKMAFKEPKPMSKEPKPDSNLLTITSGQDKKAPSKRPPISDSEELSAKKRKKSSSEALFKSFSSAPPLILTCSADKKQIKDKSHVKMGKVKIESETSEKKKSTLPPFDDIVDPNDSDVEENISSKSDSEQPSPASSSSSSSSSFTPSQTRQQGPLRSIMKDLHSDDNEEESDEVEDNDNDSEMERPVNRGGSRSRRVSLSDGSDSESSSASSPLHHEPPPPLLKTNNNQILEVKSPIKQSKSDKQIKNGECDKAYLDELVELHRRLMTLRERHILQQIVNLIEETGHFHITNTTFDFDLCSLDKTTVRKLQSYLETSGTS
FN deposit inh – fibronectin deposition inhibition; AH1F fibroblasts, Alexa488-fibronectin deposition fluorescence, overnight; 0.086% of 350,000 active; inhibition, % at 12.6 µM; AID 743247;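 active means mean inhibition across replicates of 30% or more, regardless of how many single replicates reach that level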;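 further: positive control wells lacked labelled fibronectin entirely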
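Schedule: 1 h cell adhesion before compound, then overnight fibronectin incubation; test system: AH1F fibroblast monolayer depositing Alexa488-labelled fibronectin into matrix; quantity: 10000 AH1F cells per well; probe or stimulus: fluorescent fibronectin at 24 nM final; signal: fluorescence, ex 485 nm, em 525 nm; evaluation: percent inhibition as loss of matrix-bound fibronectin fluorescence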
PAX8 inh HTS – inhibitors of PAX8 transcriptional activity in RMG-I cells; RMG-I TPO-luciferase reporter, SteadyGlo, 24 h; 1.2% of 360,000 active; inhibition, % at 12.6 µM;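 active means mean replicate inhibition at least 60% with every replicate also reaching 60%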;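 further: luciferase light reporting Pax8 driven TPO promoter activity; plate controls were median of neutral control wells for no effect and mitoxantrone controls for full effect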
EWS-Fli inh – blocks EWS/Fli oncoprotein-driven transcription | AID 651661 | 0.67% of 350,000 active | inhibition, % at 12.6 µM | A673 NR0B1-luciferase reporter, viability-normalised;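 active means mean inhibition of at least 50% after viability correction, with every replicate also passing that limit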;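 further: firefly luciferase signal divided by Alamar Blue viability fluorescence both relative to DMSO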
DNA binder FP – binds DNA displacing acridine orange; AID 720586; shares compounds with EWS-Fli inh; salmon sperm DNA acridine orange fluorescence polarization; AC35, µM (titrated, usually from 68 µM), without a hit: at the top dose activity change, negative = DNA binding; 2% of 640 active;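 active means fitted curve reaches a 35% signal fall AC35 below twice the sample's top valid tested dose, actives reach about 48 µM in these data; inactive means the rest, including activity in the rising direction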;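 further: lower polarization ratio signals compound binding to DNA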
Numbers without * were called inactive; i = inactive; / = not tested or not shown; ! = repeats disagree; [ ] = another dose, or the depositor's remark. Compounds with a hit are over-represented: about 2.5% of the library has one in this group of screens.

SMILES | Glyco luc inh | Env fusion inh | MLL AF4-AF9 inh | FN deposit inh | PAX8 inh HTS | EWS-Fli inh | DNA binder FP
C[C@@H](NC(=O)C[C@@H]1CC[C@H](NC(=O)CN2CCOCC2)[C@@H](CO)O1)c1ccccc1 | / | 23[16.7 µM] | 2 | 2 | -5 | 0 | /
COc1cc(/C=C2\S/C(=N/S(=O)(=O)c3ccccc3)NC2=O)c([N+](=O)[O-])cc1OC | 0 | -33 | / | / | / | / | /
Cc1cc(NC(=O)C2CC(=O)N(c3ccccc3C)C2)no1 (stereo not drawn) | 3 | 5 | 0 | 1 | -2 | -2 | /
O=C1CCCC2=C1C(c1ccccn1)Nc1ccc(C(=O)c3ccccc3)cc1N2 (stereo not drawn) | -1 | 12 | -9 | / | 3 | 80* | -6%
CCCC#Cc1ccc2c(c1)O[C@H](CN(C)C(=O)C1CCCCC1)[C@H](C)CN([C@@H](C)CO)S2(=O)=O | / | -19[16.7 µM] | / | / | / | 11 | /
C[C@@H]1CN([C@H](C)CO)C(=O)c2cc(NC(=O)Nc3ccc(C(F)(F)F)cc3)ccc2O[C@@H]1CN(C)S(C)(=O)=O | / | / | 1 | / | 0 | -4 | /
Cc1ccc(S(=O)(=O)N(C)C[C@H]2Oc3c(NC(=O)C4CCCCC4)cccc3C(=O)N([C@@H](C)CO)C[C@H]2C)cc1 | / | -70[16.7 µM] | -6 | / | 15 | -2 | /
C[C@@H]1CN([C@@H](C)CO)C(=O)c2cc(NC(=O)Nc3ccc(F)cc3)ccc2O[C@@H](C)CCCCO[C@@H]1CN(C)C(=O)C1CCCCC1 | / | 5[16.7 µM] | 1 | / | 13 | 3 | /
Cc1ccc(/C=C2\SC(=S)N(CCC(=O)NNC(=O)c3ccccc3O)C2=O)cc1 | 0 | 0 | 0 | -3 | -4 | 51* | 5%
COc1ccc(NC(=O)N(C)[C@H]2C[C@H]3c4[nH]c5ccccc5c4CCN3C(=O)[C@H]2CO)cc1 | 4 | / | 0 | 2 | -8 | 53* | -5%
CC(C)(C)c1nnc2sc(SCC(=O)c3ccccc3)nn2c1=O | 5 | / | / | / | / | / | /
FC(F)(F)c1cc(-c2ccccc2)nc(N2CCCCC2)n1 | -1 | / | / | / | / | / | /
Cc1cc(C)c2sc(NNC(=O)c3ccc(S(=O)(=O)N4CCc5ccccc5C4)cc3)nc2c1 | -12 | -182 | 13 | 10 | 99* | 54* | -5%
Cc1ccc(-c2csc3nc4cc(C(=O)NC5CCC(O)CC5)ccc4c(=O)n23)cc1 (stereo not drawn) | -1 | -6 | -6 | 5 | 12 | -5 | /
C[C@@H]1CCCCO[C@@H](CN(C)S(=O)(=O)c2cccs2)[C@@H](C)CN([C@@H](C)CO)C(=O)c2cc(NC(=O)NC3CCCCC3)ccc2O1 | / | 21[16.7 µM] | / | / | 19 | 8 | /
Cc1cc(C(=O)NNC(=O)c2ccc(S(=O)(=O)N(C)C)cc2)c(C)o1 | 2 | -27 | -2 | / | 19 | 74* | -2%
C[C@@H]1CCCCO[C@H](CN(C)Cc2ccc(C(=O)Nc3ccccc3N)cc2)[C@@H](C)CN([C@@H](C)CO)C(=O)c2cc(NS(=O)(=O)c3ccc(Cl)cc3)ccc2O1 | / | -19[16.7 µM] | 6 | -5 | 89* | 59* | -8%
CCCCCCCN(c1ccccc1)[C@@H]1C[C@H]2CCCC(=O)N3CC[C@@H](C1)[C@@H]23 | -8 | 74* | 14 | 6 | 56 | 62* | 3%
CN1C/C(=C/c2cccnc2)C(=O)/C(=C/c2cccnc2)C1 | 18 | i | -7 | 8 | -2 | / | /
COC(=O)C[C@@H]1CC[C@H]2[C@H](COc3ccc(NC(=O)Nc4cc(C)cc(C)c4)cc3C(=O)N2C)O1 | / | 10[16.7 µM] | 4 | 4 | 6 | 64* | 2%
COC(=O)C[C@H]1CC[C@H]2[C@H](COc3ccc(NC(=O)Nc4cccc(Cl)c4)cc3C(=O)N2C)O1 | / | 2[16.7 µM] | 1 | -13 | -7 | 80* | -4%
Oc1c(Cl)cc(Cl)c2cccnc12 | 4 | 18 | -3 | 1 | 24 | 54* | -4%
COc1ccc2oc(-c3ccccc3)cc(=O)c2c1 | -18 | / | 6 | / | / | 60* | -4%
Cc1c(Cl)cnc(NC(=O)COC(=O)c2ccc3ncsc3c2)c1Cl | -4 | 16 | 0 | 8 | 22 | 62* | -12%
O=[N+]([O-])c1cc(CN2CCCC2)c2cccnc2c1O | 3 | / | / | / | / | / | /
SMILES | Glyco luc inh | Env fusion inh | MLL AF4-AF9 inh | FN deposit inh | PAX8 inh HTS | EWS-Fli inh | DNA binder FP
CC(C)N1C/C(=C/c2cccnc2)C(=O)/C(=C/c2cccnc2)C1 | 13 | -61 | -5 | 7 | -5 | 69* | -11%
COc1ccc(S(=O)(=O)Nc2ccc3c(c2)C(=O)N([C@H](C)CO)C[C@@H](C)[C@@H](CN(C)Cc2ccc(C(=O)Nc4ccccc4N)cc2)O3)cc1 | / | 14[16.7 µM] | 3 | / | / | 56* | -1%
COC(=O)C[C@@H]1CC[C@@H]2[C@H](COc3ccc(NC(=O)c4ccc(C(F)(F)F)cc4)cc3C(=O)N2C)O1 | / | / | -1 | 9 | 16 | 78* | -8%
C[C@@H]1CN([C@@H](C)CO)C(=O)c2cc(NS(=O)(=O)c3ccc(F)cc3)ccc2O[C@@H]1CN(C)Cc1ccc(C(=O)Nc2ccccc2N)cc1 | / | -24[16.7 µM] | -12 | -12 | 10 | 54* | -7%
Cc1cc(C2=NNC(=NC3CCCCC3)SC2)c(C)n1-c1c(C)n(C)n(-c2ccccc2)c1=O | -2 | -25 | 1 | 2 | 8 | 8 | /
CC(C)C[C@H](N)c1cn([C@@H](Cc2cc3ccccc3[nH]2)C(=O)N2CCNCC2)nn1 | -4 | -6 | / | -1 | -6 | 1 | /
COc1ccc2cc(C(N)=O)/c(=N\NC(=O)c3ccccc3)oc2c1 | -17 | 8 | -6 | 2 | 10 | 71* | -16%
C[C@H]1CN([C@@H](C)CO)C(=O)Cc2cc(NS(=O)(=O)c3cccs3)ccc2O[C@H]1CN(C)S(=O)(=O)c1ccccc1 | / | 24[16.7 µM] | 1 | / | -15 | -6 | /
O=C(C[C@@H]1CC[C@H]2[C@@H](COC[C@@H](O)CN2C(=O)Nc2cccc(Cl)c2)O1)NCC1CCCCC1 | / | / | 1 | -16 | -29 | -38 | /
CN1C(=O)c2cc(NC(=O)C3CC3)ccc2OC[C@H]2O[C@H](CC(=O)NCc3ccccc3F)CC[C@@H]21 | / | -8[16.7 µM] | -28 | -7 | -26 | 5 | /
C/C=C/c1ccc([C@H]2[C@@H](CO)N3C(=O)CN(S(=O)(=O)c4cccc(F)c4)C[C@@H]23)cc1 | / | / | 1 | / | / | 52* | -2%
